Values after ≈ are worked out from the molar mass of the structure shown.
What was measured:
Candida albicans = experiment: Antifungal activity against Candida albicans ATCC 90028; type: functional
Escherichia coli [1] = experiment: Antibacterial activity against Escherichia coli ATCC 25922 in presence of methionine; type: functional
[2] = target: T1, Cystathionine beta-lyase MetC (Escherichia coli K-12, UniProt P06721); experiment: Inhibition of Escherichia coli CBL
T1 sequence (P06721 whole entry): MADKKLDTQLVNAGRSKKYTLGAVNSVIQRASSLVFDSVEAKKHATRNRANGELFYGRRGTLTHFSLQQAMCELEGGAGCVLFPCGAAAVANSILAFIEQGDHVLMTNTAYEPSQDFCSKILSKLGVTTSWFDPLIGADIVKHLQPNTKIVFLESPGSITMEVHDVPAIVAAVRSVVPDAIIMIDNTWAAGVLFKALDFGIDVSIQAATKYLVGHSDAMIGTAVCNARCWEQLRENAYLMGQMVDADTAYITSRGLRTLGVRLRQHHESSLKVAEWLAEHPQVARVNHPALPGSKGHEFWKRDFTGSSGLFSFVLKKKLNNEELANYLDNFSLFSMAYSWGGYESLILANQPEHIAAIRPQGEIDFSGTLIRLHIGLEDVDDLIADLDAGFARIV
Outline: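 Purified E. coli CBL (24 nM) in 50 mM TAPS pH 8.5 with 1 mM DTNB, preincubated 10 min at room temperature with inhibitor in DMSO (5% final). Reaction started with 100 µM cystathionine; homocysteine formation followed at 412 nm for 4 min, rate taken from 30-200 s slope. IC50 fitted as a four-parameter logistic from 12 concentrations, triplicate.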

Escherichia coli [3] = experiment: Antibacterial activity against Escherichia coli ATCC 25922 in absence of methionine; type: functional

SMILES	MIC (Candida albicans)	MIC (Escherichia coli [1])	IC50 [2]	MIC (Escherichia coli [3])
Cc1ccc2nc(-c3ccc(NC(=O)Nc4ccc(Cl)cc4)cc3)sc2c1	> 128 µg/mL	> 128 µg/mL	16 µM	> 128 µg/mL
Cc1ccccc1NC(=O)C(C(F)(F)F)C(F)(F)F	16 µg/mL (≈ 56.1 µM)	64 µg/mL	0.28 µM	32 µg/mL (≈ 112 µM)
Cc1ccc2nc(-c3ccc(NC(=O)c4ccc(Cl)cc4)cc3)sc2c1	> 128 µg/mL	> 128 µg/mL	200 µM	> 128 µg/mL
NNC(=O)CNC(=O)c1ccccc1[N+](=O)[O-]	128 µg/mL (≈ 537 µM)	16 µg/mL	4.5 µM	16 µg/mL (≈ 67.2 µM)
NNC(=O)CNC(=O)c1ccccc1C(F)(F)F	> 128 µg/mL	> 128 µg/mL	0.079 µM	> 128 µg/mL
NNC(=O)CNC(=O)c1cccc(C(F)(F)F)c1	> 128 µg/mL	> 128 µg/mL	37 µM	> 128 µg/mL
NNC(=O)CNC(=O)c1ccc(C(F)(F)F)cc1	> 128 µg/mL	128 µg/mL	15 µM	128 µg/mL (≈ 490 µM)
NNS(=O)(=O)c1cccc2c(N)cccc12	–	–	6 µM	–
NNC(=O)CNC(=O)c1ccc([N+](=O)[O-])cc1	> 128 µg/mL	64 µg/mL	25 µM	32 µg/mL (≈ 134 µM)
NNC(=O)CNC(=O)c1cc([N+](=O)[O-])cc([N+](=O)[O-])c1	> 128 µg/mL	128 µg/mL	5.9 µM	128 µg/mL (≈ 452 µM)
O=C(OCc1ccccc1Br)c1cc([N+](=O)[O-])cc2c1-c1ccc([N+](=O)[O-])cc1/C2=N/O	> 128 µg/mL	64 µg/mL	0.53 µM	64 µg/mL (≈ 128 µM)
Cc1ccc(S(=O)(=O)NN)cc1	128 µg/mL (≈ 687 µM)	64 µg/mL	2.2 µM	32 µg/mL (≈ 172 µM)
NNS(=O)(=O)c1ccc(-c2ccccn2)s1	> 128 µg/mL	32 µg/mL	3.4 µM	32 µg/mL (≈ 125 µM)
NNS(=O)(=O)c1ccc(Cl)c(Cl)c1	–	–	1.8 µM	–
COc1c(F)c(F)cc(C(=O)NCC(=O)NN)c1F	> 128 µg/mL	> 128 µg/mL	0.65 µM	> 128 µg/mL
NNC(=O)CNC(=O)c1cc2ccccc2cc1N	> 128 µg/mL	> 128 µg/mL	560 µM	> 128 µg/mL
NNC(=O)CNC(=O)c1cc(N)cc(N)c1	> 128 µg/mL	128 µg/mL	82 µM	128 µg/mL (≈ 573 µM)
O=C(CSc1nccc(-c2cccs2)n1)c1cc(-c2ccc(Cl)c(Cl)c2)no1	> 128 µg/mL	> 128 µg/mL	2.7 µM	> 128 µg/mL
COc1cccc(OC)c1C(=O)NCC(=O)NN	> 128 µg/mL	> 128 µg/mL	60 µM	> 128 µg/mL
N#CC(C#N)=C1c2cc(S(=O)(=O)Oc3ccccc3)cc([N+](=O)[O-])c2-c2c1cc(S(=O)(=O)Oc1ccccc1)cc2[N+](=O)[O-]	–	–	9 µM	–
CC(=O)NCc1ccc(S(=O)(=O)NN)cc1	> 128 µg/mL	64 µg/mL	34 µM	64 µg/mL (≈ 263 µM)
NNC(=O)CNC(=O)Cc1cccc2ccccc12	–	–	500 µM	–
NNS(=O)(=O)c1ccc(Cl)s1	–	–	6.9 µM	–
